{"source": "ChEMBL document CHEMBL4219134", "about": "“Xanthone derivatives as phosphoglycerate mutase 1 inhibitors: Design, synthesis, and biological evaluation” (Bioorg Med Chem, 2018)", "key": {"[1]": {"organism": "Homo sapiens", "experiment": "Inhibition of pyruvate kinase (unknown origin) at 5 uM using 2-PG relative to control", "summary_of_the_method": "(§1)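 PGAM1 omitted to test the downstream coupling enzymes. Compound (0.5 mM stock) preincubated 2 min at room temperature in 50 mM Tris pH 8.0. OD340 decrease read; inhibition ratio at 5 µM.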"}, "[2]": {"test_system": "PANC-1", "experiment": "Antiproliferative activity against human PANC1 cells after 72 hrs by MTT assay", "type": "functional, cell-based", "details": "PANC-1, 72 h", "summary_of_the_method": "(§2)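 MTT assay: 2 × 10^3 cells per well, cultured 24 h at 37 °C. Compound then added for 72 h at 37 °C, followed by 0.5 mg mL-1 MTT for 4 h. Formazan dissolved in DMSO and absorbance read at 570 nm. IC50 from triplicate experiments, mean ± sd.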"}, "[3]": {"test_system": "NCI-H1299", "experiment": "Antiproliferative activity against human H1299 cells after 72 hrs by MTT assay", "type": "functional, cell-based", "details": "NCI-H1299, 72 h", "summary_of_the_method": "as §2"}, "[4]": {"test_system": "MCF7", "experiment": "Antiproliferative activity against human MCF7 cells after 72 hrs by MTT assay", "type": "functional, cell-based", "details": "MCF7, 72 h", "summary_of_the_method": "as §2"}, "[5]": {"target": "T1, Phosphoglycerate mutase 1 (Homo sapiens, UniProt P18669)", "T1 sequence (P18669 whole entry)": "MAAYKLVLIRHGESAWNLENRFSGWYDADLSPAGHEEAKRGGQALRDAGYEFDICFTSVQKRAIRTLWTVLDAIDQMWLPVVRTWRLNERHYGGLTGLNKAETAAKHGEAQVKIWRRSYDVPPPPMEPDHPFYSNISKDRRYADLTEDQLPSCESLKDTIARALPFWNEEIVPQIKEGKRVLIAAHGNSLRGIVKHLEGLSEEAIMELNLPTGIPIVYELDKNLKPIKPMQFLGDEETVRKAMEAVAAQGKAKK", "experiment": "Inhibition of recombinant PGAM1 (unknown origin) using 3-PG as substrate preincubated for 2 mins followed by substrate addition", "summary_of_the_method": "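Recombinant PGAM1 plus compound (DMSO) in 50 mM Tris pH 8.0, preincubated 2 min at room temperature. Started with 3PG (200 mM stock); NADH oxidation read as OD340 decrease. IC50 from triplicates, mean ± sd.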"}, "[6]": {"test_system": "PANC-1", "experiment": "Antiproliferative activity against human PANC1 cells at 200 uM after 72 hrs by MTT assay relative to control", "type": "functional", "details": "PANC-1, 72 h", "summary_of_the_method": "(§3)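 MTT format: 2 × 10^3 cells per well, seeded 24 h, then compound for 72 h at 37 °C. 0.5 mg mL-1 MTT for 4 h, DMSO solubilization, A570. Inhibition ratio recorded at the top tested concentration: 40 µM for H1299, 200 µM for PANC-1.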"}, "[7]": {"organism": "Homo sapiens", "experiment": "Inhibition of enolase (unknown origin) at 5 uM using 2-PG relative to control", "summary_of_the_method": "as §1"}, "[8]": {"target": "L-lactate dehydrogenase (Homo sapiens) (UniProt V9HWB9)", "experiment": "Inhibition of LDH (unknown origin) at 5 uM using 2-PG relative to control", "summary_of_the_method": "as §1"}, "[9]": {"target": "T1, Phosphoglycerate mutase 1", "experiment": "Inhibition of recombinant human His-tagged PGAM1 expressed in Escherichia coli BL21 competent cells by multiple enzymes coupled assay measuring NADH oxidation at 340 nm"}, "[10]": {"test_system": "NCI-H1299", "experiment": "Antiproliferative activity in human NCI-H1299 cells after 72 hrs", "type": "functional, cell-based", "details": "NCI-H1299, 72 h", "summary_of_the_method": "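MTT assay: 2 × 10^3 cells per well were seeded and cultured 24 h at 37 °C. Inhibitor was added and cells were incubated 72 h at 37 °C. MTT was then added at 0.5 mg/mL for 4 h at 37 °C, followed by DMSO solubilisation and absorbance reading at 570 nm. IC50 is reported as mean ± sd of triplicates.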"}, "[11]": {"organism": "Homo sapiens", "experiment": "Inhibition of pyruvate kinase (unknown origin) at 0.625 uM using 2-PG relative to control", "summary_of_the_method": "(§4)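 Counter-screen of the coupled downstream enzymes without PGAM1. Compound was preincubated 2 min at room temperature in 50 mM Tris pH 8.0. The reaction was started with 2PG (200 mM stock), and the NADH oxidation decrease was read at 340 nm.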"}, "[12]": {"target": "L-lactate dehydrogenase (Homo sapiens) (UniProt V9HWB9)", "experiment": "Inhibition of LDH (unknown origin) at 0.625 uM using 2-PG relative to control", "summary_of_the_method": "as §4"}, "[13]": {"organism": "Homo sapiens", "experiment": "Inhibition of enolase (unknown origin) at 0.625 uM using 2-PG relative to control", "summary_of_the_method": "as §4"}, "[14]": {"test_system": "PANC-1", "experiment": "Antiproliferative activity against PGAM1 overexpessed human PANC1 cells after 72 hrs by MTT assay", "type": "functional, cell-based", "details": "PANC-1, 72 h", "summary_of_the_method": "as §2"}, "[15]": {"test_system": "PANC-1", "experiment": "Antiproliferative activity against PGAM1 knockdown human PANC1 cells after 72 hrs by MTT assay", "type": "functional, cell-based", "details": "PANC-1, 72 h", "summary_of_the_method": "as §2"}, "[16]": {"test_system": "NCI-H1299", "experiment": "Potency index, ratio of PGMI-004A IC50 to test compound IC50 for antiproliferative activity against human H1299 cells", "type": "functional"}, "[17]": {"test_system": "NCI-H1299", "experiment": "Antiproliferative activity in human H1299 cells", "type": "functional, cell-based"}, "[18]": {"test_system": "NCI-H1299", "experiment": "Antiproliferative activity against human H1299 cells at 40 uM after 72 hrs by MTT assay relative to control", "type": "functional", "details": "NCI-H1299, 72 h", "summary_of_the_method": "as §3"}}, "note": "pIC50: −log10 of the molar value."}
{"compound": "O=c1c2c(O)cccc2oc2cc(NS(=O)(=O)c3ccccc3)c(O)c(O)c12", "values": [{"measurement": "inhibition", "setting": "[1]", "value": 6, "unit": "%"}, {"measurement": "pIC50", "setting": "[2]", "value": "< 3.70"}, {"measurement": "pIC50", "setting": "[3]", "value": 4.23}, {"measurement": "pIC50", "setting": "[4]", "value": 3.95}, {"measurement": "pIC50", "setting": "[5]", "value": 5.55}, {"measurement": "inhibition at 200 µM", "setting": "[6]", "value": "< 50", "unit": "%"}, {"measurement": "inhibition", "setting": "[7]", "value": 6, "unit": "%"}, {"measurement": "inhibition", "setting": "[8]", "value": 6, "unit": "%"}]}
{"compound": "O=C(O[C@@H]1Cc2c(O)cc(O)cc2O[C@@H]1c1cc(O)c(O)c(O)c1)c1cc(O)c(O)c(O)c1", "note": "[EPIGALOCATECHIN GALLATE]", "values": [{"measurement": "pIC50", "setting": "[9]", "value": 6.31}, {"measurement": "pIC50", "setting": "[10]", "value": "< 4.10"}, {"measurement": "inhibition", "setting": "[11]", "value": 63, "unit": "%"}, {"measurement": "inhibition", "setting": "[12]", "value": 63, "unit": "%"}, {"measurement": "inhibition", "setting": "[13]", "value": 63, "unit": "%"}]}
{"compound": "O=c1c2c(O)cccc2oc2cc(NS(=O)(=O)c3cc(C(F)(F)F)ccc3C(F)(F)F)c(O)c(O)c12", "values": [{"measurement": "inhibition", "setting": "[1]", "value": 2, "unit": "%"}, {"measurement": "pIC50", "setting": "[2]", "value": 4.98}, {"measurement": "pIC50", "setting": "[3]", "value": 4.77}, {"measurement": "pIC50", "setting": "[4]", "value": 4.80}, {"measurement": "pIC50", "setting": "[5]", "value": 5.20}, {"measurement": "inhibition", "setting": "[7]", "value": 2, "unit": "%"}, {"measurement": "pIC50", "setting": "[14]", "value": 4.60}, {"measurement": "inhibition", "setting": "[8]", "value": 2, "unit": "%"}, {"measurement": "pIC50", "setting": "[15]", "value": 4.37}]}
{"compound": "O=c1c2c(O)cccc2oc2cc(NS(=O)(=O)c3ccc(N4CCCC4)cc3)c(O)c(O)c12", "values": [{"measurement": "Ratio IC50", "setting": "[16]", "value": 5}, {"measurement": "inhibition", "setting": "[1]", "value": 4, "unit": "%"}, {"measurement": "pIC50", "setting": "[2]", "value": 3.86}, {"measurement": "pIC50", "setting": "[3]", "value": 5.30}, {"measurement": "pIC50", "setting": "[4]", "value": "< 3.70"}, {"measurement": "pIC50", "setting": "[5]", "value": 5.57}, {"measurement": "inhibition", "setting": "[7]", "value": 4, "unit": "%"}, {"measurement": "inhibition", "setting": "[8]", "value": 4, "unit": "%"}]}
{"compound": "O=C1c2ccccc2C(=O)c2c1cc(S(=O)(=O)Nc1ccc(C(F)(F)F)cc1)c(O)c2O", "values": [{"measurement": "inhibition", "setting": "[1]", "value": 38, "unit": "%"}, {"measurement": "pIC50", "setting": "[2]", "value": 4.49}, {"measurement": "pIC50", "setting": "[4]", "value": "< 4.40"}, {"measurement": "inhibition", "setting": "[7]", "value": 38, "unit": "%"}, {"measurement": "inhibition", "setting": "[8]", "value": 38, "unit": "%"}, {"measurement": "pIC50", "setting": "[17]", "value": 4.59}]}
{"compound": "O=c1c2c(O)cccc2oc2cc(NS(=O)(=O)c3ccc(Br)cc3)c(O)c(O)c12", "values": [{"measurement": "inhibition at 40 µM", "setting": "[18]", "value": "< 50", "unit": "%"}, {"measurement": "inhibition", "setting": "[1]", "value": 6, "unit": "%"}, {"measurement": "pIC50", "setting": "[2]", "value": "< 3.70"}, {"measurement": "pIC50", "setting": "[3]", "value": "< 4.40"}, {"measurement": "pIC50", "setting": "[4]", "value": 5.17}, {"measurement": "pIC50", "setting": "[5]", "value": 5.54}, {"measurement": "inhibition", "setting": "[7]", "value": 6, "unit": "%"}, {"measurement": "inhibition", "setting": "[8]", "value": 6, "unit": "%"}]}
